The record followed here is the array DNA melting data of Ke et al. (doi:10.1101/2024.01.08.574731).

Data set [1] in a line: folding enthalpy; higher = less favourable; fluorescence melt of hairpins on a sequencing array, two-state fit. The conditions noted are these: sodium 0.088 M. A digest of the protocol: (§1)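 Library hairpins on a sequenced MiSeq flow cell carried annealed Cy3 and quencher oligos, and their Cy3 fluorescence was imaged in 50 mM Na-HEPES pH 8.0 with 25 mM NaCl, in 2.5 °C steps up to 60 °C. Signals were normalised to Cy3 before quenching and to control constructs. Melting temperature and folding enthalpy were obtained from bootstrapped two-state fits, combined by inverse-variance weighting across four replicates, and the fitted temperatures were then raised by 9.35 °C to match UV melts.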

The nature of data set [2]: melting temperature; fluorescence melt of hairpins on a sequencing array, two-state fit, raised by 9.35 °C to match UV melts. The conditions noted are these: sodium 0.088 M. A digest of the protocol:
as §1

On to GCGTTCGGAAACGAACAC (.(((((....))))).), for which the folding enthalpy in data set [1] was -13.7 kcal/mol. Besides, the Tm in data set [2] was 45.5 °C.
The matching figures for GGTGTCGGAAACGACATC (.(((((....))))).): -26.8 kcal/mol and 54 °C.
Consider GCTATGAAAATAGC (((((....))))), for which, in data set [1], the folding enthalpy is -23.4 kcal/mol. Moreover, in data set [2], the Tm was determined as 47.9 °C.
GCGCCAGGAAACTAGCGC ((((.((....)).)))): the folding enthalpy in data set [1] is -42.1 kcal/mol. Besides, the Tm in data set [2] came to 52.5 °C.
The matching figures for GATCAGTAGACTGATC ((((((....)))))): -40.7 kcal/mol and 51.5 °C.
The matching figures for GAGTTCCGAAAGGAGCTC (((.(((....))).))): -37 kcal/mol and 57.1 °C.
The matching figures for GATCACTCAGTGATC ((((((...)))))): -35.5 kcal/mol and 58.3 °C.
In the case of GCTCAGCGAAAGCTTCGC ((..(((....)))..)), in data set [1], the folding enthalpy was -12.6 kcal/mol. Besides, the Tm in data set [2] was found to be 40 °C.
The matching figures for GGCGGTGCGAAAGCAGCC (((..(((....)))))): -14.8 kcal/mol and 55.8 °C.
The matching figures for GTTTCGACGAAAGTCAAC (((..(((....)))))): -9.58 kcal/mol and 22.9 °C.
Take GTCAACGAAAGTTATGAC ((((((....)))..))): the folding enthalpy in data set [1] is -20.5 kcal/mol. The Tm in data set [2] stood at 33.1 °C.
For the sequence CGCGGACGCTCCGCG ((((((...)))))), the folding enthalpy in data set [1] is -31.7 kcal/mol. The Tm in data set [2] was determined as 66.6 °C.
On to CGCGGTCGGAAACGAGCG (((..(((....)))))), for which the folding enthalpy in data set [1] is -15.1 kcal/mol. In addition, the Tm in data set [2] is 56.1 °C.
On to GGCGGGGGAAACCTCGCC ((((.((....)).)))), for which the folding enthalpy in data set [1] is -32.4 kcal/mol. For the same sequence, in data set [2], the Tm is 66.1 °C.
The matching figures for GCGAATCGAAAGATACGC (((.(((....))).))): -44.5 kcal/mol and 55.5 °C.
Take GTACCTGGAAACAGGTGC (.(((((....))))).): the folding enthalpy in data set [1] was -28.1 kcal/mol. Besides, the Tm in data set [2] came out at 52.4 °C.
With GCTCTGGCGAAAGCCAGC (((..(((....)))))), the folding enthalpy in data set [1] is -6.82 kcal/mol. Also, in data set [2], the Tm came out at 31.5 °C.
GGAGGGCGAAAGCCTCC (((.(((....)))))): in data set [1], the folding enthalpy was -18.7 kcal/mol. Moreover, the Tm in data set [2] worked out at 61.9 °C.
The matching figures for GGCCTGCGAAAGCATGCC (((.(((....))).))): -28.2 kcal/mol and 58.4 °C.
The matching figures for GAGTGTGGAAACACATTC ((.((((....)))).)): -17.6 kcal/mol and 42.5 °C.
The matching figures for GCTAAGCGAAAGCTGGGC ((..(((....)))..)): -17.7 kcal/mol and 52.9 °C.
Regarding GTTTTGGAAACAAAAC ((((((....)))))), the folding enthalpy in data set [1] was -31.6 kcal/mol. In addition, the Tm in data set [2] came out at 49.3 °C.
The matching figures for GGCAGTGGAAACACCACC ((..(((....)))..)): -13.2 kcal/mol and 29.5 °C.
The matching figures for GAGAAGCGAAAGCTGCTC (((.(((....))).))): -27.4 kcal/mol and 58.1 °C.
The matching figures for GGGGATGGAAACGTCTCC ((.((.(....).)).)): -26 kcal/mol and 36.5 °C.
On to GAGAGGGGAAACCCTTTC ((.((((....)))).)), for which, in data set [1], the folding enthalpy was -16.8 kcal/mol. The Tm in data set [2] amounted to 36.4 °C.
The matching figures for GATCCCCGAAAGGGATC (((.(((....)))))): -29.8 kcal/mol and 56.2 °C.
On to CCATTGAAAAATGG (((((....))))), for which the folding enthalpy in data set [1] was -22.2 kcal/mol. In addition, the Tm in data set [2] amounted to 41.6 °C.
Consider GATCTTAAACAAGATC ((((((....)))))), for which the folding enthalpy in data set [1] was -24.9 kcal/mol. In data set [2], the Tm amounted to 38.7 °C.
The matching figures for GGAATCGGAAACAATTCC (((((.(....).))))): -27.8 kcal/mol and 32.6 °C.
As to GATCGATCAATCGATC ((((((....)))))), in data set [1], the folding enthalpy was -40.9 kcal/mol. In addition, the Tm in data set [2] was determined as 53.8 °C.
On to GATCCAATTTGGATC ((((((...)))))), for which the folding enthalpy in data set [1] is -39.8 kcal/mol. In data set [2], the Tm was found to be 51.1 °C.
The matching figures for GATCTACGTGTAGATC ((((((....)))))): -48.5 kcal/mol and 55.2 °C.
The matching figures for GGACTTGGAAACAAGCCC ((.((((....)))).)): -31 kcal/mol and 46.1 °C.
The matching figures for GCTATCGAAAGATTAGC ((((((....))).))): -26.1 kcal/mol and 42.7 °C.
On to GGTGATACGAAAGTAACC (((..(((....)))))), for which the folding enthalpy in data set [1] was -11.7 kcal/mol. For the same sequence, the Tm in data set [2] came to 33.6 °C.
The matching figures for GGGAATCGAAAGATGCCC (((.(((....))).))): -44.3 kcal/mol and 54.6 °C.
For GACCACCGAAAGGTTGTC (((.(((....))).))), the folding enthalpy in data set [1] was -32.2 kcal/mol. For the same sequence, in data set [2], the Tm is 48.2 °C.
On to GATCCAGAGATGGATC ((((((....)))))), for which the folding enthalpy in data set [1] was -34.5 kcal/mol. The Tm in data set [2] is 52.3 °C.
Take GCTGGGCGAAAGCGTAGC (((..((....))..))): in data set [1], the folding enthalpy was -22.5 kcal/mol. Besides, in data set [2], the Tm was determined as 52.1 °C.
The matching figures for GGTCTCGAAAGAGAAACC ((((((....)))..))): -21.5 kcal/mol and 34.7 °C.
For GACCACGAAAGTGTCGTC ((((((....)))..))), the folding enthalpy in data set [1] was -18.7 kcal/mol. In addition, the Tm in data set [2] was found to be 44.8 °C.
The matching figures for GGTTCCCCGAAAGGGACC (((..(((....)))))): -17.9 kcal/mol and 45 °C.
The matching figures for GTCGTCGAAAGACTGAC ((((((....))).))): -19.4 kcal/mol and 47.5 °C.
The matching figures for GTTGCGGGAAACTGCAAC (((((.(....).))))): -38.5 kcal/mol and 56.2 °C.
Take GTGGCATCGAAAGATCAC (((..(((....)))))): the folding enthalpy in data set [1] was -12.8 kcal/mol. Further, in data set [2], the Tm is 34.2 °C.
The matching figures for GGAGCAGAAATGCTCC ((((((....)))))): -36.9 kcal/mol and 62.3 °C.
The matching figures for GGAAGAGGAAACTCTTTC (.(((((....))))).): -27 kcal/mol and 37.3 °C.
With GCTCCGCGAAAGCCGTGC ((.(.((....)).).)), the folding enthalpy in data set [1] was -9.49 kcal/mol. In data set [2], the Tm was 39.1 °C.
Turning to GGTCGGGGAAACCCGGTC (..((((....))))..), the folding enthalpy in data set [1] was -14.8 kcal/mol. In addition, in data set [2], the Tm came to 45.5 °C.
The matching figures for GCACACGAAAGTGTGTGC ((((((....)))..))): -18.9 kcal/mol and 68.2 °C.
The matching figures for GAGGGCGAAAGCCGGCTC ((((((....)))..))): -12.1 kcal/mol and 51 °C.
The matching figures for GATCCAAGACTGGATC ((((((....)))))): -28.2 kcal/mol and 47.4 °C.
For GATCCGCTTACGGATC ((((((....)))))), the folding enthalpy in data set [1] was -37.3 kcal/mol. For the same sequence, the Tm in data set [2] turned out to be 59 °C.
The matching figures for GTTATGCGAAAGCACAAC (((.(((....))).))): -20.3 kcal/mol and 40.4 °C.
The matching figures for GCAGAAGGAAACTCCTGC ((((.((....)).)))): -20.9 kcal/mol and 40.1 °C.
As to GAGCTCCGAAAGGAACTC (((.(((....))).))), the folding enthalpy in data set [1] is -27.5 kcal/mol. Further, in data set [2], the Tm is 50.6 °C.
The matching figures for GCCTGCGGAAACGTAGGC ((((.((....)).)))): -28 kcal/mol and 58 °C.
Consider GGACGAGGAAACCCGTCC (((((.(....).))))), for which the folding enthalpy in data set [1] was -39.1 kcal/mol. The Tm in data set [2] is 54.2 °C.
The matching figures for GATCTATAAATAGATC ((((((....)))))): -35.4 kcal/mol and 39.9 °C.
The matching figures for GTGCTTGGAAACGAGCAC (((((.(....).))))): -40.1 kcal/mol and 55.5 °C.
The matching figures for GTGATCGGAAACGGTCAC ((((.((....)).)))): -42.8 kcal/mol and 55 °C.
As for GGCTTCGGAAACGAAACC ((.((((....)))).)), the folding enthalpy in data set [1] was -25.4 kcal/mol. Also, the Tm in data set [2] turned out to be 44.8 °C.
The matching figures for GAAGGACCGAAAGGTTTC (((..(((....)))))): -10.4 kcal/mol and 24 °C.
For the sequence GCGTAGCGAAAGCGTCGC (((..((....))..))), the folding enthalpy in data set [1] is -20.5 kcal/mol. In data set [2], the Tm stood at 61.4 °C.
The matching figures for GGGTGGGGAAACCCACTC (.(((((....))))).): -16.7 kcal/mol and 53 °C.
The matching figures for GGGGCTGGAAACAGCCTC (.(((((....))))).): -14.4 kcal/mol and 59.8 °C.
The matching figures for GACACGGGAAACCATGTC ((((.((....)).)))): -32.9 kcal/mol and 39.9 °C.
As to GTGGAGCGAAAGCTGCAC (((.(((....))).))), the folding enthalpy in data set [1] is -34 kcal/mol. In addition, the Tm in data set [2] came out at 62.4 °C.
The matching figures for GATCTGGGAAACCAGACC (.(((((....))))).): -16.1 kcal/mol and 38.5 °C.
The matching figures for GACTCTGCGAAAGCAGTC (((..(((....)))))): -7.87 kcal/mol and 32.2 °C.
With GGATACGGAAACGTATCC (((((((....))))))), the folding enthalpy in data set [1] is -40.9 kcal/mol. Besides, the Tm in data set [2] was 64.2 °C.
The matching figures for GCATCGGCGAAAGCCTGC (((..(((....)))))): -15.2 kcal/mol and 39.8 °C.
The matching figures for GCGGAAGCCGC ((((...)))): -15.7 kcal/mol and 55.8 °C.
